{
  "source": "ChEMBL document CHEMBL1629639",
  "about": "“Selectivity of TMC207 towards mycobacterial ATP synthase compared with that towards the eukaryotic homologue” (Antimicrob Agents Chemother, 2009)",
  "key": {"[1]": {"biological_target": "T1, Putative uncharacterized protein atpE (Mycolicibacterium smegmatis, UniProt Q5TIX5)", "T1 sequence (Q5TIX5 whole entry)": "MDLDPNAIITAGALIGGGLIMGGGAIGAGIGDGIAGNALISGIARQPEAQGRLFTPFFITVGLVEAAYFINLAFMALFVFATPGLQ", "assay": "Inhibition of Mycobacterium smegmatis MC2 155 ATP synthase subunit c-mediated ATP production at 100 nM", "procedure,_shortened": "(§1)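 Inverted membrane vesicles from M. smegmatis mc²155 incubated with compound at 25°C for 1 h with an ADP-regenerating system. ATP formed was quantified spectrophotometrically by following glucose-6-phosphate oxidation with NADP+. Controls were DCCD (100 μM) and oligomycin (1 μM). IC50 taken from the concentration-response of ATP synthesis.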"}, "[2]": {"test_system": "OVCAR-3", "assay": "Inhibition of ATP synthase mediated ATP production in human OVCAR3 cells", "assay_type": "cell-based", "procedure,_shortened": "(§2)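 OVCAR3 cells were grown in DMEM with 10% FBS and penicillin-streptomycin. Isolated mitochondria (250 μg/ml) and sonicated submitochondrial particles without outer membrane (150 μg/ml) were incubated 1 h at 25°C with compound and an ADP-regenerating system. ATP formed was quantified spectrophotometrically from glucose-6-phosphate oxidation with NADP+. Controls were DCCD 5 μM and oligomycin 1 μM.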"}, "[3]": {"species": "Bos taurus", "assay": "Inhibition of ATP synthase in bovine heart mitochondria assessed as inhibition of oxygen consumption", "settings": "concentration not given here", "procedure,_shortened": "(§3)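 Mitochondria freshly isolated from M18 mouse liver or bovine heart. Oxygen was read by Clark electrode at 37°C in 20 mM Tris-HCl pH 7.3, 85 mM KCl, 5 mM KH2PO4, 2.3 mM MgCl2, 25 mM creatine and 25 mM phosphocreatine, with an ADP-regenerating system. Succinate energised the membrane; rotenone blocked complex I. Inhibition was taken as the fall in state III O2 rate. Oligomycin 0.6 μM served as control. Mean±SD of three independent experiments.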"}, "[4]": {"species": "Bos taurus", "assay": "Inhibition of ATP synthase in bovine heart mitochondria assessed as effect on oxygen consumption at 175 uM", "procedure,_shortened": "as §3"}, "[5]": {"test_system": "Mycolicibacterium smegmatis", "assay": "Antimicrobial activity against Mycobacterium smegmatis", "assay_type": "functional"}, "[6]": {"test_system": "OVCAR-3", "assay": "Inhibition of ATP synthase mediated ATP production in human OVCAR3 cells at 5 uM", "assay_type": "cell-based", "procedure,_shortened": "as §2"}, "[7]": {"species": "Mus musculus", "assay": "Inhibition of ATP synthase in M18 mouse liver mitochondria assessed as effect on oxygen consumption at 175 uM", "procedure,_shortened": "as §3"}, "[8]": {"test_system": "OVCAR-3", "assay": "Inhibition of ATP synthase mediated ATP production in human OVCAR3 cells at 1 uM", "assay_type": "cell-based", "procedure,_shortened": "as §2"}, "[9]": {"species": "Mus musculus", "assay": "Inhibition of ATP synthase in M18 mouse liver mitochondria assessed as inhibition of oxygen consumption", "procedure,_shortened": "as §3"}, "[10]": {"test_system": "Mycobacterium tuberculosis", "assay": "Antimicrobial activity against Mycobacterium tuberculosis", "assay_type": "functional"}, "[11]": {"biological_target": "T1, Putative uncharacterized protein atpE", "assay": "Inhibition of Mycobacterium smegmatis MC2 155 ATP synthase subunit c-mediated ATP production", "procedure,_shortened": "as §1"}, "[12]": {"test_system": "OVCAR-3", "assay": "Inhibition of ATP synthase mediated ATP production in human OVCAR3 cells at 200 uM", "assay_type": "cell-based", "procedure,_shortened": "as §2"}, "[13]": {"assay": "Inhibition of human ATP synthase mediated ATP production at 100 nM", "procedure,_shortened": "as §2"}},
  "note": "Activity calls are given as the source filed them. No cut-off for these calls is given here.",
  "data": [
    {"smiles": "COc1nc2ccc(Br)cc2cc1[C@@H](c1ccccc1)[C@@](O)(CCN(C)C)c1cccc2ccccc12", "note": "[BEDAQUILINE]", "values": [
      {"measurement": "IC50", "setting": "[1]", "value": 10, "unit": "nM"},
      {"measurement": "inhibition", "setting": "[2]", "value": "inactive"},
      {"measurement": "inhibition", "setting": "[3]", "value": "> 50", "unit": "%"},
      {"measurement": "inhibition", "setting": "[4]", "value": "inactive"},
      {"measurement": "MIC", "setting": "[5]", "value": 0.015, "unit": "µM"},
      {"measurement": "inhibition", "setting": "[6]", "value": "> 90", "unit": "%"},
      {"measurement": "inhibition", "setting": "[7]", "value": "inactive"},
      {"measurement": "inhibition", "setting": "[8]", "value": "> 90", "unit": "%"},
      {"measurement": "inhibition", "setting": "[9]", "value": "> 80", "unit": "%"},
      {"measurement": "MIC", "setting": "[10]", "value": 0.03, "unit": "µM"},
      {"measurement": "IC50", "setting": "[11]", "value": 10, "unit": "nM"},
      {"measurement": "inhibition", "setting": "[12]", "value": 35, "unit": "%"},
      {"measurement": "IC50", "setting": "[13]", "value": "> 200000", "unit": "nM"}
    ]}
  ]
}
